ChEMBL document CHEMBL4371052, “Diarylcarbonates are a new class of deubiquitinating enzyme inhibitor” (Bioorg Med Chem Lett, 2019)
Calls of active or inactive are those of the source. The rule behind the calls is not given here.

Key:
[1] = target: Ubiquitin carboxyl-terminal hydrolase 9X (Homo sapiens) (UniProt Q93008); test: Inhibition of USP9x in HEK293T cell lysates assessed as enzyme recovery at 250 uM using HA-tagged vinyl-sulfone as substrate preincubated for 40 mins followed by 10-fold dilution and subsequent substrate addition measured up to 2 hrs by Western blot analysis; format: subcellular; conditions: Lysate
Chain of Ubiquitin carboxyl-terminal hydrolase 9X (Homo sapiens) (Q93008 whole entry): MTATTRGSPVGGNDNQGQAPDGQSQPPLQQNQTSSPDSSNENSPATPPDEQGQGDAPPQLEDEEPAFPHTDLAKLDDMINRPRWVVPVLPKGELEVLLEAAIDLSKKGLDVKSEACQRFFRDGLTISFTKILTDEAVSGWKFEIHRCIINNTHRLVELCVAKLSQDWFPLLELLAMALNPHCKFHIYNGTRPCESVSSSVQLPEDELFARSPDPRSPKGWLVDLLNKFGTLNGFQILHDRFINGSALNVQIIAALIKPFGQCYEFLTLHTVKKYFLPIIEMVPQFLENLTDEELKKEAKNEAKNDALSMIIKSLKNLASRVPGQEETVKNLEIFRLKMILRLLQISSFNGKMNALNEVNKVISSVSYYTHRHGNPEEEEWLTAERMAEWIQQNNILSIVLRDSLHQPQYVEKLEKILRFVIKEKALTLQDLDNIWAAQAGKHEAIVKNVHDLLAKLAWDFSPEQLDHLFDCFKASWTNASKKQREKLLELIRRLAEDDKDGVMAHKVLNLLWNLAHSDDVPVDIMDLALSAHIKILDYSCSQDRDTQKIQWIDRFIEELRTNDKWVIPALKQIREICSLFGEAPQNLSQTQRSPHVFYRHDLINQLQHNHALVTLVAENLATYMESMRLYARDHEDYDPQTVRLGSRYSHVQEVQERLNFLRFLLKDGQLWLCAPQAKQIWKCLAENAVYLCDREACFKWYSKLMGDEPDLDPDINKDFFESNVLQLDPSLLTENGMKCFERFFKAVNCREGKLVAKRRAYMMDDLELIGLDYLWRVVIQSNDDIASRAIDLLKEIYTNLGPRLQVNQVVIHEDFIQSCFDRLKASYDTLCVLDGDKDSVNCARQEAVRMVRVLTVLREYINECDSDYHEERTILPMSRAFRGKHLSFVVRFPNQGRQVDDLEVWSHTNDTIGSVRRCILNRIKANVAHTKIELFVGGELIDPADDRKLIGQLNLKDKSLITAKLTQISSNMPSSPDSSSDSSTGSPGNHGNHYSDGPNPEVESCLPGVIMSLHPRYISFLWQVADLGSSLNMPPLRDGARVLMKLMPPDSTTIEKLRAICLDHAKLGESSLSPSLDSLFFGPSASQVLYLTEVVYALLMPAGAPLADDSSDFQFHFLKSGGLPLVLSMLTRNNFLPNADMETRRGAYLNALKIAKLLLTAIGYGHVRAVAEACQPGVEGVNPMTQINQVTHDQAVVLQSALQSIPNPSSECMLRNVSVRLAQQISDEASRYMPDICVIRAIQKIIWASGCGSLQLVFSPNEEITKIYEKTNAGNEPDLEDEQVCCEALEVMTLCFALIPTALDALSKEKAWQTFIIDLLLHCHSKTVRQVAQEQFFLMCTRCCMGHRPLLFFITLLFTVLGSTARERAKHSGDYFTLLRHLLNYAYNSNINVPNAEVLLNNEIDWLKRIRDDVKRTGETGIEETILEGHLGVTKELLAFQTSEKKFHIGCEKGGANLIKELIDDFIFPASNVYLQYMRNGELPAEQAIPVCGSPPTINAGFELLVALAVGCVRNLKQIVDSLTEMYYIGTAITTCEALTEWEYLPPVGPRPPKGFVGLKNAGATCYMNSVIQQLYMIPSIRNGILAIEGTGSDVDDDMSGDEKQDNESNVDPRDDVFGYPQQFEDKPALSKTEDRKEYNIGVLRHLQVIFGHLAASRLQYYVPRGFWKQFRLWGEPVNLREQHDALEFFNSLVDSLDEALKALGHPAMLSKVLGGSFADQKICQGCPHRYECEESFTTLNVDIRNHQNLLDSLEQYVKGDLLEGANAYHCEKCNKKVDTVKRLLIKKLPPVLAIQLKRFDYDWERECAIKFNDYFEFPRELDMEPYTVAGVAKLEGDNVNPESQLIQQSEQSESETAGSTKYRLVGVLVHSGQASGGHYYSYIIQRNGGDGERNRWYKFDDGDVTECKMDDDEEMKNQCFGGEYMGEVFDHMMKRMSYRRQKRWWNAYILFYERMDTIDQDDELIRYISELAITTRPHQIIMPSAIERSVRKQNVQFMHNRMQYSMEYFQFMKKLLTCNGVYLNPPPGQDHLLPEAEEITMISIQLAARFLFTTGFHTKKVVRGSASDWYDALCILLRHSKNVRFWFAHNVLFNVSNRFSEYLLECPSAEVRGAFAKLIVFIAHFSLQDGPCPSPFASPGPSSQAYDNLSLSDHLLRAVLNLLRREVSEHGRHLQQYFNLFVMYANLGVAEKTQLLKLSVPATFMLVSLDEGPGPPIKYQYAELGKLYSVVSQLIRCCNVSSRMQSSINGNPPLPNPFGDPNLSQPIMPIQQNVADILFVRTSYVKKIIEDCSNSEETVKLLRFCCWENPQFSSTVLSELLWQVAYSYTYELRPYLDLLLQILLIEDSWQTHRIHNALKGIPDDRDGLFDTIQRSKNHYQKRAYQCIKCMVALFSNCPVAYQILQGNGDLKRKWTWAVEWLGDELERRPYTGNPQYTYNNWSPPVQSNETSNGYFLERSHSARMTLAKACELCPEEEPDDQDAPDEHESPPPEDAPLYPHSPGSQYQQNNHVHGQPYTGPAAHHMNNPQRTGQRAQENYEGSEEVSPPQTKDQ

[2] = target: T1, Ubiquitin carboxyl-terminal hydrolase isozyme L3 (Homo sapiens) (UniProt P15374); test: Inhibition of UCHL3 in HEK293T cell lysates at 25 uM using HA-tagged vinyl-sulfone as substrate preincubated for 19 to 60 mins followed by substrate addition and measured after 19 to 25 mins by Western blot analysis; format: subcellular; conditions: Lysate
T1 sequence (whole entry): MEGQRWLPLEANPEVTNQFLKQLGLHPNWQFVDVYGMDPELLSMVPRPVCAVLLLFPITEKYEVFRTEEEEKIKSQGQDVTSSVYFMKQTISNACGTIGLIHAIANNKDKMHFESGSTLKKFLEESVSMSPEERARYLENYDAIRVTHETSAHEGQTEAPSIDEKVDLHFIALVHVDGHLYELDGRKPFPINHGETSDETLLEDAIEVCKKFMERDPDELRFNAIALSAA

[3] = target: Ubiquitin carboxyl-terminal hydrolase 7 (Homo sapiens) (UniProt Q93009); test: Inhibition of USP7 in HEK293T cell lysates assessed as ratio of HA-Ub-VS modified USP7 to total USP7 at 50 uM using HA-Ub vinyl-sulfone as substrate preincubated for 19 to 60 mins followed by substrate addition and measured after 19 to 25 mins by Western blot analysis (reference value: 0.5); format: subcellular; conditions: Lysate
Chain of Ubiquitin carboxyl-terminal hydrolase 7 (Homo sapiens) (Q93009 whole entry, looked up, the tested form may be a part): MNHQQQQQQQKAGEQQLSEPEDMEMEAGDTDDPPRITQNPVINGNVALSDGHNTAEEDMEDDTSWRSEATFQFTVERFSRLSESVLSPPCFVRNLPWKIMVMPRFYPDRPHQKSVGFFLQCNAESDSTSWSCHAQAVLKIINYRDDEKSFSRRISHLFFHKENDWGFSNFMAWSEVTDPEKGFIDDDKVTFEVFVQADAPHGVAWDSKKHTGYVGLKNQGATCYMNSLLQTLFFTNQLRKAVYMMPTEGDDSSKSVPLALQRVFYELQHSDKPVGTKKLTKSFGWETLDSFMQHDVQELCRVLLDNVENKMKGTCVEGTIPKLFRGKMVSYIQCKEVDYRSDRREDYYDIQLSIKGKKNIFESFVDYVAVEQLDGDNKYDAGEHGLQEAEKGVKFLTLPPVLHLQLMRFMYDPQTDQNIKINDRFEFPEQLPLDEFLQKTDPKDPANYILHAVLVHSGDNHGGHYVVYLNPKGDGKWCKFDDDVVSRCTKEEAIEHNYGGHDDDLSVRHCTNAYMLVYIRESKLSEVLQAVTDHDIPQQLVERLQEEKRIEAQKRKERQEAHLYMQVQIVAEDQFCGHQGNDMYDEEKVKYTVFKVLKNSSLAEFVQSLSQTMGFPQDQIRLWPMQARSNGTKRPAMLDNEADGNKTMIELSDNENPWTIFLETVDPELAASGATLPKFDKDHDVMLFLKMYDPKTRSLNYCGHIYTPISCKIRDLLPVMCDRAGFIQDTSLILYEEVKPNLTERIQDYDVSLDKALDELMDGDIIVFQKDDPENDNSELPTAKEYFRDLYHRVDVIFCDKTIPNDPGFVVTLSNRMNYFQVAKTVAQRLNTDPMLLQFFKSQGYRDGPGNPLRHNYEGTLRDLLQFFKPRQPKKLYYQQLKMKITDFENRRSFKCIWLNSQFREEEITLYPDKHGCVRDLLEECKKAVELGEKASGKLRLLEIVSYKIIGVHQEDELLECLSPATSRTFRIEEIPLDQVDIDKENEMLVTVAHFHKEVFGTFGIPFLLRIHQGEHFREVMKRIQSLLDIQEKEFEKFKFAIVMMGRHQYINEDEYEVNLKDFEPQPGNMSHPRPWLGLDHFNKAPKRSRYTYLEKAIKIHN
Procedure, shortened: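 HEK 293T lysate incubated with compound, then treated with HA-Ub-VS. Samples were run on SDS-PAGE and blotted with anti-USP7, and the probe-modified USP7 band was distinguished from unmodified USP7.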

[4] = target: T2, Ubiquitin carboxyl-terminal hydrolase 19 (Homo sapiens) (UniProt O94966); test: Inhibition of USP19 in HEK293T cell lysates at 25 uM using HA-tagged vinyl-sulfone as substrate measured after 2 to 30 mins by Western blot analysis; format: subcellular; conditions: Lysate
T2 sequence (whole entry): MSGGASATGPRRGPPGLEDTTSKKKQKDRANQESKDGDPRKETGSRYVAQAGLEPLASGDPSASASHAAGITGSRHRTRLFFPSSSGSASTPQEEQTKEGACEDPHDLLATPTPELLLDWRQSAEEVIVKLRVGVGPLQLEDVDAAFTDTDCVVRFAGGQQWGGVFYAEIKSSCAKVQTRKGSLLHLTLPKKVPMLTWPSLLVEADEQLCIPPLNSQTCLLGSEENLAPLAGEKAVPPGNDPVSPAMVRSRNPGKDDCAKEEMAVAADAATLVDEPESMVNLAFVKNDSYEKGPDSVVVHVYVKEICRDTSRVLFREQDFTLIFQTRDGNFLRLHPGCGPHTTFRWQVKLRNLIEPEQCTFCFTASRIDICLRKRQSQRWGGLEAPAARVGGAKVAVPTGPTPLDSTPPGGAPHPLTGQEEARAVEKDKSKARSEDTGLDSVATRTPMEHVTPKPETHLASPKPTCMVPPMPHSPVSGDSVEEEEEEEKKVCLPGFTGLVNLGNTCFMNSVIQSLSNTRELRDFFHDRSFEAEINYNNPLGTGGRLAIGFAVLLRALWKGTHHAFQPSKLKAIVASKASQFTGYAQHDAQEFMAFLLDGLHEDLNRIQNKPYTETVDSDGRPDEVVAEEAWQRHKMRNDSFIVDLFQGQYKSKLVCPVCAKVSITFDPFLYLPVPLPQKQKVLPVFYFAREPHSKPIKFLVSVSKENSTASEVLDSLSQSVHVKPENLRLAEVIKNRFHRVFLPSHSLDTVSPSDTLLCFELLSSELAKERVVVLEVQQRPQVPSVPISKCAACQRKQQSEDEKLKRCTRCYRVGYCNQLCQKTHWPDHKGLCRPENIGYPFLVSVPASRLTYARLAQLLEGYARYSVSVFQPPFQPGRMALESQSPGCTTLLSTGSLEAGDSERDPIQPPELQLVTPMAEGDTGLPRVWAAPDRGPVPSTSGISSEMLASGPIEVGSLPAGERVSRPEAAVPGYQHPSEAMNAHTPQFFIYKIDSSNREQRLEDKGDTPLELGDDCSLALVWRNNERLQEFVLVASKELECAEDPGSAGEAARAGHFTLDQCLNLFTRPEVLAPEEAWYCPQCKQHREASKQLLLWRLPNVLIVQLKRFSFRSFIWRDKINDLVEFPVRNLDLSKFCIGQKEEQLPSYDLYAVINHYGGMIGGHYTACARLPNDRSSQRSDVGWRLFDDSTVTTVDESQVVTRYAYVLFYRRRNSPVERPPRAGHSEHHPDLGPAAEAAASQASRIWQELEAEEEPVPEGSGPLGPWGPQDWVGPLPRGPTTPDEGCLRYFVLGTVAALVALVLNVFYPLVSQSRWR
Procedure, shortened: (§1)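 HEK 293T lysate (1.5 mg/ml) given compound (25 μM) or DMSO at the same time as HA-Ub-VS (1.5 μM). Aliquots withdrawn over time were run on SDS-PAGE and immunoblotted for HA.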

[5] = target: Ubiquitin carboxyl-terminal hydrolase isozyme L5 (Homo sapiens) (UniProt Q9Y5K5); test: Inhibition of UCHL5 in HEK293T cell lysates at 25 uM using HA-tagged vinyl-sulfone as substrate measured after 2 to 30 mins by Western blot analysis; format: subcellular; conditions: Lysate; procedure, shortened: as §1
Chain of Ubiquitin carboxyl-terminal hydrolase isozyme L5 (Homo sapiens) (Q9Y5K5 whole entry, the tested form may be a part): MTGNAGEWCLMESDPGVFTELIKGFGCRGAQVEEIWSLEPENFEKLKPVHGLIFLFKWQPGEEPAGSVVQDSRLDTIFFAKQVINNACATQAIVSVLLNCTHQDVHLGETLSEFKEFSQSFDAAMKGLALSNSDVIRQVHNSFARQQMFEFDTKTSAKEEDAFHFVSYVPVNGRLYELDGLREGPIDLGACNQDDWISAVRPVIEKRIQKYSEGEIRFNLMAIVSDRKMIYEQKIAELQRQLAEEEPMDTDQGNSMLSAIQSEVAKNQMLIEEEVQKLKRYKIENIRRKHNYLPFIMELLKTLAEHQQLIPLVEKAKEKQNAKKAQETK

[6] = target: T1, Ubiquitin carboxyl-terminal hydrolase isozyme L3 (Homo sapiens); test: Inhibition of UCHL3 in HEK293T cell lysates at 25 uM using HA-tagged vinyl-sulfone as substrate measured after 2 to 30 mins by Western blot analysis; format: subcellular; conditions: Lysate; procedure, shortened: as §1
[7] = target: Ubiquitin carboxyl-terminal hydrolase isozyme L5 (Homo sapiens) (UniProt Q9Y5K5); test: Inhibition of UCHL5 in HEK293T cell lysates assessed as enzyme recovery at 250 uM using HA-tagged vinyl-sulfone as substrate preincubated for 40 mins followed by 10-fold dilution and subsequent substrate addition measured within 15 mins by Western blot analysis; format: subcellular; conditions: Lysate
[8] = target: Ubiquitin carboxyl-terminal hydrolase 7 (Homo sapiens) (UniProt Q93009); test: Inhibition of recombinant His6-tagged USP7 catalytic domain (unknown origin) using Ub-AMC as substrate by fluorescence assay; conditions: TDE = time-dependent effect
Chymotrypsin [9] = target: Chymotrypsin (Homo sapiens, UniProt Q99895+P17538+P40313+Q6GPI1); test: (§2) Substrate activity at chymotrypsin (unknown origin) by Michaelis-Menten plot analysis; format: ADME, protein assay
Procedure, shortened: (§3)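 Diarylcarbonate hydrolysis by chymotrypsin or trypsin measured across substrate concentrations; velocity versus substrate concentration fit for Km and kcat.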

chymotrypsin [10] = target: chymotrypsin (Homo sapiens, UniProt P17538+P40313+Q6GPI1+Q99895); test: as §2; format: ADME, protein assay; conditions: chymotrypsin (isolated enzyme, unknown origin); procedure, shortened: as §3
[11] = target: Ubiquitin carboxyl-terminal hydrolase 7 (Homo sapiens) (UniProt Q93009); test: Inhibition of USP7 in human MCF7 cells assessed as decrease in Mdm2 expression at 25 uM after 4 hrs by Western blot analysis; format: cell-based
Procedure, shortened: (§4)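 MCF7 cells treated with compound for 4 h. Mdm2, p53 and p21 levels were determined by immunoblotting.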

[12] = target: Ubiquitin carboxyl-terminal hydrolase 7 (Homo sapiens) (UniProt Q93009); test: Inhibition of USP7 in human MCF7 cells assessed as increase in p53 expression after 4 to 48 hrs by Western blot analysis; format: cell-based
[13] = target: Ubiquitin carboxyl-terminal hydrolase 7 (Homo sapiens) (UniProt Q93009); test: Inhibition of USP7 in human MCF7 cells assessed as increase in p21 expression at 25 uM after 4 hrs by Western blot analysis; format: cell-based; procedure, shortened: as §4

inhibition [1]: inactive | inhibition [2]: inactive | Ratio [3]: 0.4 | inhibition [4]: inactive | inhibition [5]: inactive | inhibition [6]: inactive | inhibition [7]: Active | inhibition [8]: Tde | Kcat (Chymotrypsin [9]): 0.03 s⁻¹ | Km (chymotrypsin [10]): 1 µM | inhibition [11]: Active | Activity [12]: Active | inhibition [13]: Active
SMILES: NCc1ccc(OC(=O)Oc2ccc3ccccc3c2)cc1
